EphB4 ephrin blk = EphB4-ephrin-B2 interaction antagonism | EphB4 LBD / TNYL-RAW-Alexa532 peptide, fluorescence polarization | 97,000 tested, 0.15% active | inhibition, % at 7 µM | AID 720 | P54760;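 active = inhibition above the screen-wide mean inhibition plus 3 SD, cut at about 15% in these data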;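 note: 0% = DMSO wells and 100% = excess unlabeled TNYL-RAW peptide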
Target sequence (P54760 whole entry, looked up, the tested form may be a part): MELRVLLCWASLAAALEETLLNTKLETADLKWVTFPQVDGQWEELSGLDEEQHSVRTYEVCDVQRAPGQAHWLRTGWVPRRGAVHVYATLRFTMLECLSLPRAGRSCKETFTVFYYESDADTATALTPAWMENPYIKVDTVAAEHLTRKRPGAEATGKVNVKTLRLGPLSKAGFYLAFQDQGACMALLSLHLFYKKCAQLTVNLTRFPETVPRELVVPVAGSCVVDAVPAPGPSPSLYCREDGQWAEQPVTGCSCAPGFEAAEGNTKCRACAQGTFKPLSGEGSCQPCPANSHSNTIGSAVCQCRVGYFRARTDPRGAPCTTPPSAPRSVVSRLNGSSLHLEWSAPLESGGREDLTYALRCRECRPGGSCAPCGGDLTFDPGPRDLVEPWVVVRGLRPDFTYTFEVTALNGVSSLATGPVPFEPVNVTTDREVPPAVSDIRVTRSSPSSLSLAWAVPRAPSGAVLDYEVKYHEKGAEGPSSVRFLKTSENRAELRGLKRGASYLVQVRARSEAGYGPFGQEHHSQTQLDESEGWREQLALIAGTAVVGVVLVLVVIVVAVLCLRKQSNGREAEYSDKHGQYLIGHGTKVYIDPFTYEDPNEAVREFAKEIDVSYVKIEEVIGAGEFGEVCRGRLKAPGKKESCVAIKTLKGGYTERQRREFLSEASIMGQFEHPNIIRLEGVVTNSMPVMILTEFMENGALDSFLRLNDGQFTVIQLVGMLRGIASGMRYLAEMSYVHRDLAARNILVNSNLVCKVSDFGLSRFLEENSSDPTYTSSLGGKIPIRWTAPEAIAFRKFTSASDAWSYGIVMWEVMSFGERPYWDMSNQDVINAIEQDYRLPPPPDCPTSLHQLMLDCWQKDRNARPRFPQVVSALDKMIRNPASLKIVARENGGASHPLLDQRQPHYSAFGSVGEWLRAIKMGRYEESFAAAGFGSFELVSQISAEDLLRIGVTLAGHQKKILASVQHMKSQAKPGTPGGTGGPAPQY
PLK1 kinase inh = PLK1 (human) kinase inhibition; P53350; recombinant PLK1 kinase, TR-FRET peptide phosphorylation; inhibition, % at 10 µM; 97,000 tested, 0.53% active;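 active = inhibition of 50% or more in the single-concentration screen; inactive = inhibition below 50%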;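 note: 0% = DMSO max control and 100% = H-89 dihydrochloride min control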
PostGolgi yeast = growth inhibition of a yeast mutant, post-Golgi transport screen | post-Golgi transport phenotypic cell assay | inhibition, % at 10 µM | 98,000 tested, 0.9% active | AID 739;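 note: yeast cells grown in 1536-well plates; yeast grown about 18 h at 30C before absorbance read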
PostGolgi ctrl = inhibits growth of the yeast control strain; inhibition, % at 10 µM; efflux-deficient yeast background strain, growth absorbance A615, 16 h; AID 738; 98,000 tested, 5% active
HIV Rev-RRE inh = disrupts HIV-1 Rev binding to RRE RNA; 97,000 tested, 0.79% active; Rev peptide-RRE RNA binding, FRET; P05866; inhibition, % at 8 µM;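 active = inhibition above the screen-wide mean plus 3 SD, cut at about 35% in these data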;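 note: 0% = median DMSO wells and 100% = median Neomycin B control wells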
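Test system: Cy5-tagged RRE RNA duplex with fluorescein-tagged Rev peptide | Read-out: % inhibition of FRET ratio versus controls | Probe or stimulus: Labelled Rev peptide | Incubation: 5 min RNA-compound premix plus 15 min binding step, 25 °C | Technique: FRET fluorescence readout | Benchmarks: DMSO low control, neomycin B high control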
Plk1 PBD FP = Plk1 (human) PBD binding inhibition; AID 693; 97,000 tested, 0.13% active; inhibition, %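 (tested at about 20 µM)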; Plk1 PBD phosphopeptide binding, fluorescence polarization; P53350; in the data active = inhibition above about 34%, passing the limit was not always enough
An asterisk follows results filed as active; [ ] = remark or other dose. A selection: hits, their analogues and other compounds. The true share with any hit is near 6.4%. Cut-off read from the data, not from the text of the source, unless noted: active = inhibition above about 30%; inactive = the rest.

What do the screens show for `Cc1ccccc1-n1c(C)nnc1SCC(=O)N1CC(=O)Nc2ccccc21`?
PostGolgi yeast: 6; PostGolgi ctrl: 17

Results for COc1ccc(N=c2oc3cc(O)ccc3cc2C(=O)NCC2CCCO2)cc1 (centres undefined) ?
EphB4 ephrin blk: -3; PLK1 kinase inh: 6; PostGolgi yeast: 1; PostGolgi ctrl: -1; HIV Rev-RRE inh: 3; Plk1 PBD FP: 31

What do the screens show for `Cc1ccc(/C(C#N)=C\c2cn(C)c3ccccc23)cc1`?
EphB4 ephrin blk: 5; PLK1 kinase inh: -12; PostGolgi yeast: -4; PostGolgi ctrl: 34*; HIV Rev-RRE inh: 19; Plk1 PBD FP: 14

Results for Clc1ccc(/C=C/c2nc3ccccc3[nH]2)cc1 ?
EphB4 ephrin blk: 3; PLK1 kinase inh: 3; PostGolgi yeast: 4; PostGolgi ctrl: 14; HIV Rev-RRE inh: 6; Plk1 PBD FP: -15

How did N#Cc1nn(-c2ccccc2)nc1N1CCCCC1 do in these assays?
PostGolgi yeast: 13; PostGolgi ctrl: 3

What do the screens show for `CCOC(=O)c1sc(C)c2c1NC(c1ccc(Cl)cc1)NC2=O` (centres undefined)?
EphB4 ephrin blk: 7; PLK1 kinase inh: -13; PostGolgi yeast: -3; PostGolgi ctrl: -10; HIV Rev-RRE inh: 2; Plk1 PBD FP: -42

Results for CCOc1ccc(N2CC(C(=O)Nc3ccccc3F)CC2=O)cc1 (centres undefined) ?
EphB4 ephrin blk: 1; PLK1 kinase inh: -26; PostGolgi yeast: -5; PostGolgi ctrl: 8; HIV Rev-RRE inh: -2; Plk1 PBD FP: 13

How did Cc1oc(-c2ccc(Cl)cc2)nc1CN1CCCC(C(=O)N2CCN(C(=O)c3ccco3)CC2)C1 (centres undefined) do in these assays?
EphB4 ephrin blk: -2; PLK1 kinase inh: 62*; PostGolgi yeast: -1; PostGolgi ctrl: 7; HIV Rev-RRE inh: 5; Plk1 PBD FP: -5

How did COC(=O)/C(=C\C(=O)c1ccccc1)Nc1cccc(C(F)(F)F)c1 do in these assays?
EphB4 ephrin blk: -1; PLK1 kinase inh: -14; PostGolgi yeast: 0; PostGolgi ctrl: -2; HIV Rev-RRE inh: 7; Plk1 PBD FP: -23

What do the screens show for `Cc1cc(C)cc(OCCCOc2cccc3cccnc23)c1`?
EphB4 ephrin blk: -1; PLK1 kinase inh: -7; PostGolgi yeast: -4; PostGolgi ctrl: 62*; HIV Rev-RRE inh: 16; Plk1 PBD FP: 0

Results for CCOC(=O)c1cc(-c2ccc(OC)cc2F)nc2c1c(C)nn2CCC#N ?
EphB4 ephrin blk: 2; PLK1 kinase inh: -12; PostGolgi yeast: -3; PostGolgi ctrl: 45*; HIV Rev-RRE inh: 5; Plk1 PBD FP: 12

What do the screens show for `O=C(Nc1ncc(Cc2cccc(Cl)c2)s1)c1cccs1`?
EphB4 ephrin blk: -6; PLK1 kinase inh: -8; PostGolgi yeast: 1; PostGolgi ctrl: 47*; HIV Rev-RRE inh: 4; Plk1 PBD FP: -19

What do the screens show for `COc1cc(NS(=O)(=O)c2ccc3c(c2)n(C)c(=O)n3C)cc(OC)c1`?
EphB4 ephrin blk: 0; PLK1 kinase inh: -9; PostGolgi yeast: 12; PostGolgi ctrl: 18; HIV Rev-RRE inh: 0; Plk1 PBD FP: -10

Results for COc1cccc(NC(=O)CSCc2n[nH]c(=O)[nH]2)c1 ?
EphB4 ephrin blk: -5; PLK1 kinase inh: -8; PostGolgi yeast: -2; PostGolgi ctrl: 4; HIV Rev-RRE inh: 2; Plk1 PBD FP: 10

How did CCCC(C(=O)c1ccccc1)n1cncn1 (centres undefined) do in these assays?
EphB4 ephrin blk: -9; PLK1 kinase inh: -4; PostGolgi yeast: 2; PostGolgi ctrl: -11; HIV Rev-RRE inh: 5; Plk1 PBD FP: -2

How did Cc1ccccc1OCCCCn1cnc2ccccc21 do in these assays?
EphB4 ephrin blk: -9; PLK1 kinase inh: 4; PostGolgi yeast: 5; PostGolgi ctrl: 36*; HIV Rev-RRE inh: 20; Plk1 PBD FP: -38

How did Cc1ccc(N(CC(O)Cn2c3ccccc3c3ccccc32)S(C)(=O)=O)c(C)c1 (centres undefined) do in these assays?
EphB4 ephrin blk: -5; PLK1 kinase inh: 6; PostGolgi yeast: -6; PostGolgi ctrl: 51*; HIV Rev-RRE inh: 11; Plk1 PBD FP: -37

What do the screens show for `Cc1ccccc1C1CC(c2ccc(F)cc2)Nc2nc(N)nn21` (centres undefined)?
EphB4 ephrin blk: -6; PLK1 kinase inh: 70*; PostGolgi yeast: 2; PostGolgi ctrl: 11; HIV Rev-RRE inh: 1; Plk1 PBD FP: 15

What do the screens show for `Cc1cccc2cc(CN(Cc3nnnn3C3CCCCC3)C3CCCC3)c3nnnn3c12`?
EphB4 ephrin blk: -1; PLK1 kinase inh: -8; PostGolgi yeast: 97*; PostGolgi ctrl: 86*; HIV Rev-RRE inh: 3; Plk1 PBD FP: -5

Results for CCOC(=O)c1sc(NC(=O)C2C3C=CC(C3)C2C(=O)O)nc1C (centres undefined) ?
EphB4 ephrin blk: 5; PLK1 kinase inh: -22; PostGolgi yeast: -6; PostGolgi ctrl: 4; HIV Rev-RRE inh: 8; Plk1 PBD FP: -4

What do the screens show for `CC1(C)Cc2c(C#N)c(NCc3ccco3)nc(-c3ccco3)c2CO1`?
PostGolgi yeast: -1; PostGolgi ctrl: 13

Results for CC(Sc1nnc(Cc2cccs2)n1C1CCCCC1)C(=O)N1CCc2ccccc21 (centres undefined) ?
EphB4 ephrin blk: 2; PLK1 kinase inh: -13; PostGolgi yeast: -3; PostGolgi ctrl: 34*; HIV Rev-RRE inh: 1; Plk1 PBD FP: -14

How did Cc1onc(-c2ccccc2Cl)c1C(=O)Nc1nc2c(s1)CCCC2 do in these assays?
EphB4 ephrin blk: 7; PLK1 kinase inh: -9; PostGolgi yeast: 4; PostGolgi ctrl: 43*; HIV Rev-RRE inh: 9; Plk1 PBD FP: 0

Results for CCOc1cc(S(=O)(=O)n2nc(C)cc2C)ccc1F ?
EphB4 ephrin blk: -10; PLK1 kinase inh: -1; PostGolgi yeast: -6; PostGolgi ctrl: 6; HIV Rev-RRE inh: -7; Plk1 PBD FP: -13

What do the screens show for `CCCCCc1nc2c(C#N)c(-c3ccc(Cl)cc3)ccn2n1`?
EphB4 ephrin blk: -2; PLK1 kinase inh: -8; PostGolgi yeast: -2; PostGolgi ctrl: 34*; HIV Rev-RRE inh: 10; Plk1 PBD FP: -2

What do the screens show for `Cc1sc2nc3c(C(=O)N4CCN(c5ccccn5)CC4)cccn3c(=O)c2c1C`?
EphB4 ephrin blk: -2; PLK1 kinase inh: -23; PostGolgi yeast: -2; PostGolgi ctrl: -4; HIV Rev-RRE inh: 5; Plk1 PBD FP: 17

What do the screens show for `C=CCn1c(C)cc(C(=O)CSc2nc3ccccc3c(=O)[nH]2)c1C`?
EphB4 ephrin blk: -6; PLK1 kinase inh: -9; PostGolgi yeast: 25; PostGolgi ctrl: 89*; HIV Rev-RRE inh: 2; Plk1 PBD FP: 26

How did Clc1ccc(CN2CCN(c3ncnc4scc(-c5cccs5)c34)CC2)cc1 do in these assays?
EphB4 ephrin blk: -1; PLK1 kinase inh: 62*; PostGolgi yeast: 7; PostGolgi ctrl: 58*; HIV Rev-RRE inh: 3; Plk1 PBD FP: 0

Results for Fc1cccc(-c2cc3nc4c(c(NCc5ccco5)n3n2)CCCC4)c1 ?
EphB4 ephrin blk: 7; PLK1 kinase inh: -11; PostGolgi yeast: 3; PostGolgi ctrl: 49*; HIV Rev-RRE inh: 3; Plk1 PBD FP: -4

Assay outcomes deposited in PubChem by several laboratories.
